Data on 12 compounds can be found in ChEMBL document CHEMBL4732095, “Novel naphthylamide derivatives as dual-target antifungal inhibitors: Design, synthesis and biological evaluation” (Eur J Med Chem, 2021).

Calls of active or inactive are those of the source. The rule behind the calls is not given here.

The first assay deals with Candida albicans. The assay is described as follows: Antifungal activity against Candida albicans ATCC 10231 assessed as inhibition of microbial growth by NCCLS protocol based method. The format is functional.
Details: not given
Summed up:
(§1)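 Broth MIC50 determined following NCCLS guidelines in Sabouraud medium, with fungal suspension in 24-well format. Compound tested at 0.0625, 0.125, 0.5, 1, 2, 4, 8 and 16 μg/mL. Plates cultured statically at 35 °C. MIC50 is the lowest concentration giving 50% growth inhibition. Naftifine and fluconazole served as positive controls.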
In the case of `O=C(NC(Cn1ccnc1)C(=O)NCc1ccccc1)c1ccc2ccccc2c1` (centres undefined), the MIC50 was 0.5 µg/mL.

Regarding `CN(CC(=O)NCc1cccnc1)C(=O)c1cccc2ccccc12`, the MIC50 is 0.5 µg/mL.

With `CC(C)C(NC(=O)c1ccc2ccccc2c1)C(=O)NC(Cn1ccnc1)C(=O)c1ccccc1` (centres undefined), the MIC50 was determined as 0.5 µg/mL.

For `CN(CC(=O)NCc1ccncc1)C(=O)c1ccc2ccccc2c1`, the MIC50 is 0.25 µg/mL.

For the compound `CN(C/C=C/c1ccccc1)Cc1cccc2ccccc12` [NAFTIFINE], the MIC50 was found to be 0.5 µg/mL.

Consider `Cc1ccc(NC(=O)C(Cn2ccnc2)NC(=O)c2cccc3ccccc23)cc1` (centres undefined), for which the MIC50 is 0.25 µg/mL.

For the compound `CN(CC(=O)NCc1ccncc1)C(=O)c1cccc2ccccc12`, the MIC50 is 1 µg/mL.

In the case of `CN(CC(=O)Nc1ccncc1)C(=O)c1cccc2ccccc12`, the MIC50 worked out at 0.5 µg/mL.

Regarding `CC(NC(=O)c1ccc2ccccc2c1)C(=O)NC(Cn1ccnc1)C(=O)c1ccccc1` (centres undefined), the MIC50 stood at 0.25 µg/mL.

As for `CN(CC(=O)NC(Cn1ccnc1)C(=O)c1ccccc1)C(=O)c1ccc2ccccc2c1` (centres undefined), the MIC50 was found to be 0.125 µg/mL.

With `O=C(NC(Cn1ccnc1)C(=O)NCc1ccncc1)c1cccc2ccccc12` (centres undefined), the MIC50 was determined as 0.25 µg/mL.

Consider `CN(CC(=O)NC(Cn1ccnc1)C(=O)c1ccccc1)C(=O)c1cccc2ccccc12` (centres undefined), for which the MIC50 was 0.5 µg/mL.

The subject of the next assay is Nakaseomyces glabratus. The assay is described as follows: Antifungal activity against Candida glabrata ATCC 0001 assessed as inhibition of microbial growth by NCCLS protocol based method. It is filed as functional.
Details: not given
The gist of the method:
as §1
As to `O=C(NC(Cn1ccnc1)C(=O)NCc1ccccc1)c1ccc2ccccc2c1` (centres undefined), the MIC50 amounted to 1 µg/mL.

`CN(CC(=O)NCc1cccnc1)C(=O)c1cccc2ccccc12`: the MIC50 amounted to 2 µg/mL.

With `CC(C)C(NC(=O)c1ccc2ccccc2c1)C(=O)NC(Cn1ccnc1)C(=O)c1ccccc1` (centres undefined), the MIC50 was 1 µg/mL.

Take `CN(CC(=O)NCc1ccncc1)C(=O)c1ccc2ccccc2c1`: the MIC50 was determined as 2 µg/mL.

Turning to `CN(C/C=C/c1ccccc1)Cc1cccc2ccccc12` [NAFTIFINE], the MIC50 was 0.25 µg/mL.

With `Cc1ccc(NC(=O)C(Cn2ccnc2)NC(=O)c2cccc3ccccc23)cc1` (centres undefined), the MIC50 is 0.25 µg/mL.

For the compound `CN(CC(=O)NCc1ccncc1)C(=O)c1cccc2ccccc12`, the MIC50 came out at 1 µg/mL.

`CN(CC(=O)Nc1ccncc1)C(=O)c1cccc2ccccc12`: the MIC50 was 0.5 µg/mL.

Turning to `CC(NC(=O)c1ccc2ccccc2c1)C(=O)NC(Cn1ccnc1)C(=O)c1ccccc1` (centres undefined), the MIC50 was 0.5 µg/mL.

Take `CN(CC(=O)NC(Cn1ccnc1)C(=O)c1ccccc1)C(=O)c1ccc2ccccc2c1` (centres undefined): the MIC50 was determined as 0.25 µg/mL.

`O=C(NC(Cn1ccnc1)C(=O)NCc1ccncc1)c1cccc2ccccc12` (centres undefined): the MIC50 was 0.5 µg/mL.

In the case of `CN(CC(=O)NC(Cn1ccnc1)C(=O)c1ccccc1)C(=O)c1cccc2ccccc12` (centres undefined), the MIC50 is 0.25 µg/mL.

The next assay concerns Pichia kudriavzevii. The assay can be described thus: Antifungal activity against Candida krusei ATCC 6258 assessed as inhibition of microbial growth by NCCLS protocol based method. It is filed as functional.
Details: not given
Summed up: as §1
Turning to `O=C(NC(Cn1ccnc1)C(=O)NCc1ccccc1)c1ccc2ccccc2c1` (centres undefined), the MIC50 was 1 µg/mL.

On to `CN(CC(=O)NCc1cccnc1)C(=O)c1cccc2ccccc12`, for which the MIC50 is 0.5 µg/mL.

On to `CC(C)C(NC(=O)c1ccc2ccccc2c1)C(=O)NC(Cn1ccnc1)C(=O)c1ccccc1` (centres undefined), for which the MIC50 amounted to 1 µg/mL.

Regarding `CN(CC(=O)NCc1ccncc1)C(=O)c1ccc2ccccc2c1`, the MIC50 came out at 0.5 µg/mL.

For `CN(C/C=C/c1ccccc1)Cc1cccc2ccccc12` [NAFTIFINE], the MIC50 worked out at 2 µg/mL.

For `Cc1ccc(NC(=O)C(Cn2ccnc2)NC(=O)c2cccc3ccccc23)cc1` (centres undefined), the MIC50 came to 0.5 µg/mL.

Take `CN(CC(=O)NCc1ccncc1)C(=O)c1cccc2ccccc12`: the MIC50 turned out to be 2 µg/mL.

As to `CN(CC(=O)Nc1ccncc1)C(=O)c1cccc2ccccc12`, the MIC50 was found to be 0.5 µg/mL.

For the compound `CC(NC(=O)c1ccc2ccccc2c1)C(=O)NC(Cn1ccnc1)C(=O)c1ccccc1` (centres undefined), the MIC50 was 0.25 µg/mL.

Take `CN(CC(=O)NC(Cn1ccnc1)C(=O)c1ccccc1)C(=O)c1ccc2ccccc2c1` (centres undefined): the MIC50 is 0.25 µg/mL.

As to `O=C(NC(Cn1ccnc1)C(=O)NCc1ccncc1)c1cccc2ccccc12` (centres undefined), the MIC50 was determined as 0.5 µg/mL.

As for `CN(CC(=O)NC(Cn1ccnc1)C(=O)c1ccccc1)C(=O)c1cccc2ccccc12` (centres undefined), the MIC50 was found to be 0.5 µg/mL.

A further assay concerns Candida tropicalis. The assay is described as follows: Antifungal activity against Candida tropicalis ATCC 1369 assessed as inhibition of microbial growth by NCCLS protocol based method. It is filed as functional.
Details: not given
The gist of the method: as §1
Consider `O=C(NC(Cn1ccnc1)C(=O)NCc1ccccc1)c1ccc2ccccc2c1` (centres undefined), for which the MIC50 is 0.5 µg/mL.

Take `CN(CC(=O)NCc1cccnc1)C(=O)c1cccc2ccccc12`: the MIC50 is 0.25 µg/mL.

Take `CC(C)C(NC(=O)c1ccc2ccccc2c1)C(=O)NC(Cn1ccnc1)C(=O)c1ccccc1` (centres undefined): the MIC50 was 0.5 µg/mL.

Consider `CN(CC(=O)NCc1ccncc1)C(=O)c1ccc2ccccc2c1`, for which the MIC50 was 1 µg/mL.

Consider `CN(C/C=C/c1ccccc1)Cc1cccc2ccccc12` [NAFTIFINE], for which the MIC50 was 0.5 µg/mL.

Take `Cc1ccc(NC(=O)C(Cn2ccnc2)NC(=O)c2cccc3ccccc23)cc1` (centres undefined): the MIC50 was 0.5 µg/mL.

Regarding `CN(CC(=O)NCc1ccncc1)C(=O)c1cccc2ccccc12`, the MIC50 was 0.5 µg/mL.

For `CN(CC(=O)Nc1ccncc1)C(=O)c1cccc2ccccc12`, the MIC50 came to 1 µg/mL.

On to `CC(NC(=O)c1ccc2ccccc2c1)C(=O)NC(Cn1ccnc1)C(=O)c1ccccc1` (centres undefined), for which the MIC50 was determined as 0.125 µg/mL.

With `CN(CC(=O)NC(Cn1ccnc1)C(=O)c1ccccc1)C(=O)c1ccc2ccccc2c1` (centres undefined), the MIC50 was 0.25 µg/mL.

For `O=C(NC(Cn1ccnc1)C(=O)NCc1ccncc1)c1cccc2ccccc12` (centres undefined), the MIC50 is 0.25 µg/mL.

In the case of `CN(CC(=O)NC(Cn1ccnc1)C(=O)c1ccccc1)C(=O)c1cccc2ccccc12` (centres undefined), the MIC50 stood at 0.25 µg/mL.

Another assay concerns Aspergillus fumigatus. The assay can be described thus: Antifungal activity against Aspergillus fumigatus KM8001 assessed as inhibition of microbial growth by NCCLS protocol based method.
Details: not given
The format is functional. Summed up: as §1
In the case of `O=C(NC(Cn1ccnc1)C(=O)NCc1ccccc1)c1ccc2ccccc2c1` (centres undefined), the MIC50 is more than 16 µg/mL.

In the case of `CN(CC(=O)NCc1cccnc1)C(=O)c1cccc2ccccc12`, the MIC50 is more than 16 µg/mL.

As for `CC(C)C(NC(=O)c1ccc2ccccc2c1)C(=O)NC(Cn1ccnc1)C(=O)c1ccccc1` (centres undefined), the MIC50 is more than 16 µg/mL.

Take `CN(CC(=O)NCc1ccncc1)C(=O)c1ccc2ccccc2c1`: the MIC50 amounted to 8 µg/mL.

For the compound `CN(C/C=C/c1ccccc1)Cc1cccc2ccccc12` [NAFTIFINE], the MIC50 was determined as 8 µg/mL.

For `Cc1ccc(NC(=O)C(Cn2ccnc2)NC(=O)c2cccc3ccccc23)cc1` (centres undefined), the MIC50 is more than 16 µg/mL.

Take `CN(CC(=O)NCc1ccncc1)C(=O)c1cccc2ccccc12`: the MIC50 amounted to 8 µg/mL.

Take `CN(CC(=O)Nc1ccncc1)C(=O)c1cccc2ccccc12`: the MIC50 was 8 µg/mL.

As for `CC(NC(=O)c1ccc2ccccc2c1)C(=O)NC(Cn1ccnc1)C(=O)c1ccccc1` (centres undefined), the MIC50 amounted to 8 µg/mL.

As to `CN(CC(=O)NC(Cn1ccnc1)C(=O)c1ccccc1)C(=O)c1ccc2ccccc2c1` (centres undefined), the MIC50 was 8 µg/mL.

Regarding `O=C(NC(Cn1ccnc1)C(=O)NCc1ccncc1)c1cccc2ccccc12` (centres undefined), the MIC50 is 8 µg/mL.

Regarding `CN(CC(=O)NC(Cn1ccnc1)C(=O)c1ccccc1)C(=O)c1cccc2ccccc12` (centres undefined), the MIC50 was found to be 8 µg/mL.

Another assay relates to Candida albicans. The assay can be described thus: Antifungal activity against fluconazole-resistant Candida albicans 17# assessed as inhibition of microbial growth by NCCLS protocol based method.
Details: not given
It is filed as functional.
Regarding `CN(C/C=C/c1ccccc1)Cc1cccc2ccccc12` [NAFTIFINE], the MIC50 was more than 16 µg/mL.

The next assay deals with Candida albicans. The assay can be described thus: Antifungal activity against fluconazole-resistant Candida albicans CaR assessed as inhibition of microbial growth by NCCLS protocol based method. The format is functional.
Details: not given
`CN(C/C=C/c1ccccc1)Cc1cccc2ccccc12` [NAFTIFINE]: the MIC50 is more than 16 µg/mL.

For another assay, the system named is Candida albicans. The assay can be described thus: Antifungal activity against fluconazole-resistant Candida albicans 632 assessed as inhibition of microbial growth by NCCLS protocol based method.
Details: not given
It is filed as functional.
Regarding `CN(C/C=C/c1ccccc1)Cc1cccc2ccccc12` [NAFTIFINE], the MIC50 is more than 16 µg/mL.

The subject of another assay is Candida albicans. The assay can be described thus: Antifungal activity against fluconazole-resistant Candida albicans 901 assessed as inhibition of microbial growth by NCCLS protocol based method. The format is functional.
Details: not given
On to `CN(C/C=C/c1ccccc1)Cc1cccc2ccccc12` [NAFTIFINE], for which the MIC50 is more than 16 µg/mL.

The next assay relates to Candida albicans. The assay can be described thus: Antifungal activity against fluconazole-resistant Candida albicans 904 assessed as inhibition of microbial growth by NCCLS protocol based method. It is filed as functional.
Details: not given
On to `CN(C/C=C/c1ccccc1)Cc1cccc2ccccc12` [NAFTIFINE], for which the MIC50 is more than 16 µg/mL.

In a further assay the test system is Candida albicans. The assay can be described thus: Antifungal activity against Candida albicans ATCC SC5314 assessed as decrease in fungal cell density at 10 nM/mL by polarizing microscopy. It is filed as functional, organism-based. The following applies: dose 10.0 nmol/ml. The gist of the method:
(§2)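 C. albicans ATCC SC5314 observed by polarizing microscopy over treatment time. Untreated, fluconazole- and naftifine-treated control groups were included. Cell density, dividing cells and cell fracture were assessed, with cell counts taken per field.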
On to `CN(C/C=C/c1ccccc1)Cc1cccc2ccccc12` [NAFTIFINE], for which the outcome was Active.

Another assay concerns Candida albicans. The assay is described as follows: Antifungal activity against Candida albicans ATCC SC5314 assessed as reduction in cell division at 10 nM/mL by polarizing microscopy. The format is functional, organism-based. The conditions noted are these: dose 10.0 nmol/ml. Summed up: as §2
In the case of `CN(C/C=C/c1ccccc1)Cc1cccc2ccccc12` [NAFTIFINE], the outcome was Active.

The next assay concerns Candida albicans. The assay is described as follows: Antifungal activity against Candida albicans ATCC SC5314 assessed as induction of cell fracture at 10 nM/mL by polarizing microscopy. The conditions noted are these: dose 10.0 nmol/ml. The format is functional, organism-based. Summed up:
as §2
Consider `CN(C/C=C/c1ccccc1)Cc1cccc2ccccc12` [NAFTIFINE], for which the outcome was Active.

Test system in another assay: not listed separately
The assay is described as follows: Inhibition of Candida albicans ATCC SC5314 SE incubated for 30 mins by spectrophotometric method.
Details: not given
Summed up:
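Enzymes (SE, CYP51) extracted from C. albicans SC5314 using kits. 50 µg enzyme incubated with varying compound concentrations for 30 min at 37 °C in Tris pH 7.4, KCl, MgCl2, 2 mM NADPH, with squalene or eburicol as substrate. Reaction stopped with acetonitrile and centrifuged. Eburicol consumption (CYP51) read by HPLC. Squalene, after sulfuric acid/formaldehyde derivatization, read at 400 nm (SE). IC50 reported.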
Compound `CN(C/C=C/c1ccccc1)Cc1cccc2ccccc12` [NAFTIFINE] displayed a half-maximal inhibitory concentration (IC50) of 284 nM.
